The values that follow come from ChEMBL document CHEMBL4706575, “Nonpeptidic quinazolinone derivatives as dual nucleotide-binding oligomerization domain-like receptor 1/2 antagonists for adjuvant cancer chemotherapy” (Eur J Med Chem, 2020).

In data set [1] the target is T1, Nucleotide-binding oligomerization domain-containing protein 1 (Homo sapiens) (UniProt Q9Y239).
T1 sequence (whole entry): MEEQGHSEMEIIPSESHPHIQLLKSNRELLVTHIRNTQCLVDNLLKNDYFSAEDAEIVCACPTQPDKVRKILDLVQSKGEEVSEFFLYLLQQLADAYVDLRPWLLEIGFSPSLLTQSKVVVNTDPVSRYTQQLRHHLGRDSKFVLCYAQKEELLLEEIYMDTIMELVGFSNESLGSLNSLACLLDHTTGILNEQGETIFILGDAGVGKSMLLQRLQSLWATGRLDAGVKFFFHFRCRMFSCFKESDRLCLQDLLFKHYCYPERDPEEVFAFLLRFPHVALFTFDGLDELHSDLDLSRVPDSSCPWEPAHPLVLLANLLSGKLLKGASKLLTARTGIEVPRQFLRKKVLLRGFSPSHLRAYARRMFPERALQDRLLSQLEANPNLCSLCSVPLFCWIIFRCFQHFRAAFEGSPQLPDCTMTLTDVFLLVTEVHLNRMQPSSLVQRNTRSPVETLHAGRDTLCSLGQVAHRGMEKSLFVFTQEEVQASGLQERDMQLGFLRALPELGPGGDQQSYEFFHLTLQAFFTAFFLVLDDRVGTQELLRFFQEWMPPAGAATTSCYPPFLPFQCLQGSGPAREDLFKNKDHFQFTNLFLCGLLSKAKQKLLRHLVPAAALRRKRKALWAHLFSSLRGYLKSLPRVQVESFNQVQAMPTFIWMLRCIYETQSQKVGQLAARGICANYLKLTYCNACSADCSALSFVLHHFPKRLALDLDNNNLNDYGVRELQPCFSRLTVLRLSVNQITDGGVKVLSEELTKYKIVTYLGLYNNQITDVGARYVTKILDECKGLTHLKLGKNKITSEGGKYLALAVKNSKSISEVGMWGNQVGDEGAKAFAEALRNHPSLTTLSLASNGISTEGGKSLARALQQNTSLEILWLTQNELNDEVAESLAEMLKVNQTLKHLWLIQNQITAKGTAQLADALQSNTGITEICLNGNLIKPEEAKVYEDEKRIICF
Nature of the data set: (§1) Antagonist activity at NOD1 in HEK-Blue hNOD1 cells assessed as inhibition of C12-iE-DAP-induced NFkappaB activation-mediated SEAP release preincubated for 3 hrs followed by C12-iE-DAP addition and measured after 20 hrs by spectrophotometric method. It counts as cell-based. Particulars: filed as antagonist, time 23.0 hrs.

Data set [2] concerns the target T2, Nucleotide-binding oligomerization domain-containing protein 1 (Homo sapiens, UniProt Q9Y239).
T2 sequence (Q9Y239 whole entry): T1 sequence (whole entry)
The data set is described as §1. It counts as cell-based.

The target of data set [3] is T3, Nucleotide-binding oligomerization domain-containing protein 2 (Homo sapiens, UniProt Q9HC29). Nature of the data set: Antagonist activity at NOD2 in HEK-Blue hNOD2 cells assessed as inhibition of MDP-induced NFkappaB activation-mediated SEAP release preincubated for 3 hrs followed by MDP addition and measured after 20 hrs by spectrophotometric method. It counts as cell-based. In outline: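 HEK-Blue hNOD2 cells preincubated 3 h with a range of concentrations, then MDP 100 ng/mL for 20 h. SEAP quantified. SRB assay run to exclude cytotoxicity. IC50 by nonlinear semi-logarithmic fit, mean ± SD, n = 3.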

Data set [4] is described as follows: Half life in mouse liver microsomes at 1.25 uM preincubated for 5 mins followed by NADPH generating system addition and measured for 120 mins by LC-MS/MS analysis. It counts as ADME, Microsome. In outline: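 Mouse liver microsomes (1.25 mg/mL protein) in 100 mM phosphate pH 7.4 with 1.25 µM compound, preincubated 5 min at 37 °C. Reaction started with NADPH-generating system (1 mM NADP, 10 mM MgCl2, 10 mM G6P, 0.5 U/mL G6PDH). Sampled at 0–120 min, quenched with MeOH/ACN 1:1, analysed by LC-MS/MS.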
In general terms: Microsomes from liver hold many membrane-bound enzymes, among them those of drug oxidation.

Data set [5] has as its target T1, Nucleotide-binding oligomerization domain-containing protein 1 (Homo sapiens). Description: Antagonist activity at NOD1 in human THP-1 cells assessed as inhibition of C12-iE-DAP-induced increase in IKKalpha/beta phosphorylation at 1 to 10 uM preincubated for 1 hr followed by C12-iE-DAP addition and measured after 30 mins by Western blot analysis. It counts as cell-based. Particulars: filed as antagonist, dose 1-10 µM, time 1.5 hrs. The essentials: (§2)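 Serum-starved THP-1 cells pretreated with compound (1.0 or 10 µM) or without for 1 h. Then C12-iE-DAP 500 ng/mL (NOD1) or MDP (NOD2) for 30 min. Lysed in cold whole-cell buffer. Western blot for IκBα and for total and phospho RIP2, IKKα/β, p65, JNK, p38 and ERK1/2. β-actin as loading control.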

Data set [6] has the same target. Description: Antagonist activity at NOD1 in human THP-1 cells assessed as inhibition of C12-iE-DAP-induced IkappaBalpha degradation at 1 to 10 uM preincubated for 1 hr followed by C12-iE-DAP addition and measured after 30 mins by Western blot analysis. It counts as cell-based. The following applies: filed as antagonist, dose 1-10 µM, time 1.5 hrs. The essentials: as §2
In general terms: A western blot detects proteins with antibodies after separation by electrophoresis.

The target of data set [7] is T3, Nucleotide-binding oligomerization domain-containing protein 2. Nature of the data set: Antagonist activity at NOD2 in human THP-1 cells assessed as inhibition of MDP-induced increase in RIP2 phosphorylation preincubated for 1 hr followed by MDP addition and measured after 30 mins by Western blot analysis. It counts as cell-based. Particulars: filed as antagonist, dose 1-10 µM, time 1.5 hrs. In outline:
as §2

For data set [8] the target is unchanged. Nature of the data set: Antagonist activity at NOD2 in human THP-1 cells assessed as inhibition of MDP-induced increase in JNK phosphorylation preincubated for 1 hr followed by MDP addition and measured after 30 mins by Western blot analysis. It counts as cell-based. The following applies: filed as antagonist, dose 1-10 µM, time 1.5 hrs. The essentials: as §2

The subject of another data set is B16-F10. Nature of the data set: Potentiation of paclitaxel-induced antitumor activity against mouse B16-F10 cells implanted in C57BL/6 mouse assessed as tumor growth inhibition at 50 mg/kg, iv administered every other day for 15 days measured 24 hrs post last dose (reference value: 64.07%). It counts as functional. Particulars: 384 h, time 16 day, read-out: TGI.

A short description of data set [9]: Toxicity in mouse B16-F10 cells implanted C57BL/6 mouse assessed as change in body weight at 50 mg/kg, iv administered every other day for 15 days. Particulars: in vivo, 360 h, time 15 day. It counts as organism-based.

The structures appear in SMILES notation. Active and inactive are the calls of the source. The rule behind the calls is not given here.

T3 sequence (Q9HC29 whole entry, the tested form may be a part): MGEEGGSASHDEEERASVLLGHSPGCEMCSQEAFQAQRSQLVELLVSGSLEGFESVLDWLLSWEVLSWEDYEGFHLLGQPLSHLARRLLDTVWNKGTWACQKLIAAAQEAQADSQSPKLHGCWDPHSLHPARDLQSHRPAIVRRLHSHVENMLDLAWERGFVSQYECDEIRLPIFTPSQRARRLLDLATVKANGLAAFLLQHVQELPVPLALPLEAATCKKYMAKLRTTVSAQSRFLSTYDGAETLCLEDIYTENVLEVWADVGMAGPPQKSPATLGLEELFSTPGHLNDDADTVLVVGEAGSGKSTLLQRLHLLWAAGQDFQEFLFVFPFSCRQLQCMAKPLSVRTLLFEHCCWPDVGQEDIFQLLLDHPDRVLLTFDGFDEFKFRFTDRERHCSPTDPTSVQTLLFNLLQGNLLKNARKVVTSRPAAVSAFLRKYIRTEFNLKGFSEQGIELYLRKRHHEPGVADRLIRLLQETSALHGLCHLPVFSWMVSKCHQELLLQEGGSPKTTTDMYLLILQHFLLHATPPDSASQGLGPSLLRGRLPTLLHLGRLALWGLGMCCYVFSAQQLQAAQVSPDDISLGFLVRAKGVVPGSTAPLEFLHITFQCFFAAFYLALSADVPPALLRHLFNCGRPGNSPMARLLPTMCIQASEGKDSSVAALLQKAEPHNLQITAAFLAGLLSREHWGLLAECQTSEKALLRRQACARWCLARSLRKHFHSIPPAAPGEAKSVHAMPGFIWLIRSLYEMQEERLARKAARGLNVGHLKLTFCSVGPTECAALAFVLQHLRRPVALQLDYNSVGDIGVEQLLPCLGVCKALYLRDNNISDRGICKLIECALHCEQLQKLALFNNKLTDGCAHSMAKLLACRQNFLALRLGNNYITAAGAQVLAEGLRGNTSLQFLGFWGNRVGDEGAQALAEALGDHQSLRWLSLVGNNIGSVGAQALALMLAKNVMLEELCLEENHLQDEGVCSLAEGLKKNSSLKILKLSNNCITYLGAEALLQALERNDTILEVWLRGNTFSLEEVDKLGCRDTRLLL

What is called IC50 is the point on the concentration scale where inhibition reaches its midpoint. For orientation: half-life means how long it takes for the measured level to halve. Take `O=C(NCCCOc1ccc(C(F)(F)F)cc1)c1cc2ncn(CC(=O)N3CCCC(F)(F)C3)c(=O)c2cc1-c1cccc(Cl)c1`: the inhibition result in data set [1] is “Dose-dependent effect”; in data set [3] (filed as antagonist, time 23.0 hrs) it was “Dose-dependent effect”; in [7], “Dose-dependent effect”; in [8], “Dose-dependent effect”. The IC50 in [2] was 1130 nM; in data set [3] it was 770 nM. The same molecule yielded a half-life at 1.25 µM in data set [4] of 1.13 h. The inhibition result in data set [5] and in data set [6] was “Active” each time. Further, the inhibition in vivo at 50 mg/kg in the data set with B16-F10 is 85.5%. Further, in data set [9], the Activity entry is “Non-Toxic”.
